From ChEMBL document CHEMBL4477213, “Discovery and Optimization of Quinazolinone-pyrrolopyrrolones as Potent and Orally Bioavailable Pan-Pim Kinase Inhibitors” (J Med Chem, 2016)
pIC50: −log10 of the molar value. Values after ≈ are worked out from the molar mass of the structure shown.

Assays:
[1] = Aqueous solubility of the compound in FaSIF at pH 6.8 after 1 hr by LC/MS analysis
[2] = Volume of distribution at steady state in rat at 2 mg/kg, iv or 5 mg/kg, po; format: ADME, organism-based; details: in vivo, read-out: Vdss
[3] = Oral bioavailability in rat at 5 mg/kg; format: ADME, organism-based; details: in vivo
[4] = Aqueous solubility of the compound in PBS at pH 7.4 after 1 hr by LC/MS analysis; format: physicochemical
How it was run: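 The compound was dried down from DMSO and taken up in 1x PBS (pH 7.4) or FaSIF (pH 6.8). Samples were shaken 1 h, equilibrated at RT for 72 h, then centrifuged.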

[5] = Apparent permeability in pig LLC-PK1 cells; format: ADME, cell-based, Sus scrofa
[6] = target: Serine/threonine-protein kinase pim-2 (Homo sapiens, UniProt Q9P1W9); assay: Inhibition of full length recombinant Pim-2 (unknown origin) assessed as reduction in phosphorylation of biotinylated-BAD peptide at Serine 112 residue preincubated for 30 mins followed by substrate addition for 1 hr by HTRF assay
Serine/threonine-protein kinase pim-2, sequence (Q9P1W9 whole entry): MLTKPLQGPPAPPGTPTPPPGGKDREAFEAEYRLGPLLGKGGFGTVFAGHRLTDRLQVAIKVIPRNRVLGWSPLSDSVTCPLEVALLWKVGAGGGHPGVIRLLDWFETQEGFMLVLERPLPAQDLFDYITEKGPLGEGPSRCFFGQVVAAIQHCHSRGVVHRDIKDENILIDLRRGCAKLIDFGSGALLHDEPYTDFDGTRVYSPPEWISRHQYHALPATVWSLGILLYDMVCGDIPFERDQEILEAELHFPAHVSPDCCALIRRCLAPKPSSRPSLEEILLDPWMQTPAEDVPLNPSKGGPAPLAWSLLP

[7] = Intrinsic clearance in rat liver microsomes at 1 uM after 30 mins in presence of NADPH; format: ADME, Microsome; details: read-out: CLH
[8] = Intrinsic clearance in human liver microsomes at 1 uM after 30 mins in presence of NADPH; format: ADME, Microsome; details: read-out: CLH
[9] = Clearance in rat at 2 mg/kg, iv; format: ADME, organism-based; details: in vivo
[10] = Half life in rat at 2 mg/kg, iv or 5 mg/kg, po; format: ADME, organism-based; details: in vivo
[11] = target: Serine/threonine-protein kinase pim-1 (Homo sapiens, UniProt P11309)
Serine/threonine-protein kinase pim-1, sequence (P11309 whole entry): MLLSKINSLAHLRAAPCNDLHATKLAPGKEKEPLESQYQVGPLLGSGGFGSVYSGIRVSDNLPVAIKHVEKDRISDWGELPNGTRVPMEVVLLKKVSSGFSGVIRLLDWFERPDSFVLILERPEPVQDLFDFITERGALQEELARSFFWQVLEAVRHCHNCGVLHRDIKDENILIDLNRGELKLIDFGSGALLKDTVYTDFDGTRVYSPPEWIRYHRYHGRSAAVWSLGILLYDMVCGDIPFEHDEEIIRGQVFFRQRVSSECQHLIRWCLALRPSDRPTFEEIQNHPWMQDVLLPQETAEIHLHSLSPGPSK

[12] = target: Serine/threonine-protein kinase PIM (Homo sapiens, UniProt P11309+Q9P1W9+Q86V86); details: kms-12-bm
[13] = Intrinsic clearance in dog liver microsomes at 1 uM after 30 mins in presence of NADPH; format: ADME, Canis lupus familiaris, Microsome; details: read-out: CLH
How it was run: (§1)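 Parent compound at 1 µM was incubated with liver microsomes (rat or dog, 0.25 mg/mL) in 66.7 mM potassium phosphate, pH 7.4, with 1 mM NADPH at 37 °C for 30 min.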

[14] = Clearance in dog at 0.3 mg/kg, iv; format: ADME, organism-based, Canis lupus familiaris; details: in vivo
[15] = Volume of distribution at steady state in dog at 0.3 mg/kg, iv; format: ADME, organism-based, Canis lupus familiaris; details: in vivo; for Vd: read-out: Vdss
[16] = Half life in dog at 0.3 mg/kg, iv; format: ADME, organism-based, Canis lupus familiaris; details: in vivo
[17] = Drug metabolism in dog hepatocytes assessed as hydroxylation on the quinoxaline bicycle; format: ADME, cell-based, Canis lupus familiaris, Hepatocyte
[18] = Fraction unbound in rat plasma at 5 uM by rapid equilibrium dialysis; format: ADME, cell-free
[19] = Fraction unbound in dog plasma by rapid equilibrium dialysis; format: ADME, cell-free, Canis lupus familiaris
[20] = Unbound clearance in iv dosed dog; format: ADME, organism-based, Canis lupus familiaris; details: in vivo
How it was run: (§2)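 Unbound plasma fraction (fu) measured by rapid equilibrium dialysis in rat or dog plasma; unbound clearance CLu calculated from IV clearance and fu.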

[21] = Intrinsic clearance in rat hepatocytes assessed per 10^6 cells; format: ADME, cell-based, Hepatocyte; details: read-out: CLH
[22] = Intrinsic clearance in dog hepatocytes assessed per 10^6 cells; format: ADME, cell-based, Canis lupus familiaris, Hepatocyte; details: read-out: CLH
[23] = Unbound clearance in iv dosed rat; format: ADME, organism-based; details: in vivo
How it was run: as §2

KMS-12-BM = assay: Antitumor activity against human KMS-12-BM cells xenografted in SCID-bg mouse assessed as tumor growth inhibition at 50 mg/kg, po qd measured twice per week; format: functional; details: read-out: TGI
[24] = Drug metabolism in rat liver microsomes assessed as hydroxylation of t-butyl group measured as 2-(6-fluoro-3-(1-hydroxy-2-methylpropan-2-ylamino)-2-methylquinoxalin-5-yl)-6,7-dihydro-1H-pyrrolo[3,2-c]pyridin-4(5H)-one formation; format: ADME, Microsome
[25] = Drug metabolism in dog liver microsomes assessed as dehydrogenation of 6,7-dihydro-1H-pyrrolo[3,2-c]pyridin-4(5H)-one measured as 2-(3-(tert-butylamino)-6-fluoro-2-methylquinoxalin-5-yl)-1H-pyrrolo[3,2-c]pyridin-4(5H)-one formation; format: ADME, Canis lupus familiaris, Microsome
[26] = Drug level in rat liver microsomes treated with 2-(3-(tert-butylamino)-6-fluoro-2-methylquinoxalin-5-yl)-6,7-dihydro-1H-pyrrolo[3,2-c]pyridin-4(5H)-one; format: ADME, Microsome
How it was run: as §1

[27] = Drug level in dog liver microsomes treated with 2-(3-(tert-butylamino)-6-fluoro-2-methylquinoxalin-5-yl)-6,7-dihydro-1H-pyrrolo[3,2-c]pyridin-4(5H)-one; format: ADME, Canis lupus familiaris, Microsome
How it was run: as §1

Homo sapiens = species on record: Homo sapiens; assay: Ratio of IC50 for pan Pim in human KMS-12-BM cells to IC50 for full length recombinant Pim-2 (unknown origin); format: cell-based
How it was run: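 Enzyme step: full-length recombinant human Pim-2 phosphorylating a BAD peptide at Ser112. The shift is the ratio of the cellular potency to the enzymatic potency.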

| SMILES | solubility at 1 h [1] [µM] | Vd [2] [L/kg] | bioavailability [3] [%] | pIC50 [6] | microsomal CLint at 1 µM [7] [µL/min/mg] | microsomal CLint at 1 µM [8] [µL/min/mg] | clearance [9] [mL/min/kg] | half-life [10] [h] | pIC50 [11] | IC50 [12] [nM] | other results |
| --- | --- | --- | --- | --- | --- | --- | --- | --- | --- | --- | --- |
| Cc1nc2cccc3c2nc1N[C@H](C)/C=C\C[C@H]1CNC(=O)c2cc-3[nH]c21 | 295 (≈ 106 µg/mL) | – | – | – | – | – | – | – | – | – | – |
| C[C@H]1NC(=O)c2cc(-c3cccc4c(=O)n(C)c(NC5(C)CC5)nc34)[nH]c21 | 344 (≈ 125 µg/mL) | 1.9 | 5 | – | – | – | – | – | – | – | solubility at 1 h [4]: 56 µM (≈ 20.4 µg/mL); Papp [5]: 29 ×10⁻⁶ cm/s |
| Cc1nc2cccc(-c3cc4c([nH]3)[C@@H](CCN)NC4=O)c2nc1NC(C)(C)C | – | 21.2 | < 1 | 9.52 | < 14 | < 14 | 23.3 | 17.5 | 9.22 | 22 | – |
| Cc1nc2cccc(-c3cc4c([nH]3)[C@@H](C)NC4=O)c2nc1NC(C)(C)C | 245 (≈ 85.6 µg/mL) | 1.3 | 62 | – | 50 | 37 | 8.33 | 3 | – | – | solubility at 1 h [4]: 99 µM (≈ 34.6 µg/mL); microsomal CLint at 1 µM [13]: 88 µL/min/mg; clearance [14]: 26.7 mL/min/kg; Vd [15]: 1.7 L/kg; half-life [16]: 0.6 h; Drug metabolism [17]: Metabolite_Detected |
| Cc1nc2cccc(-c3[nH]c4c(c3Cl)C(=O)N[C@@H]4C)c2nc1NC(C)(C)C | – | – | – | – | 143 | 111 | – | – | – | – | – |
| Cc1nc2cccc(-c3cc4c(s3)C(=O)NC4)c2nc1NC(C)(C)C | – | – | – | 8.60 | 373 | 104 | – | – | 8.60 | 1380 | – |
| C[C@H]1NC(=O)c2cc(-c3cccc4c(=O)n(C)c(N(C)C(C)(C)C)nc34)[nH]c21 | 122 (≈ 46.3 µg/mL) | – | – | 9.00 | – | – | – | – | 8.82 | 167 | solubility at 1 h [4]: 61 µM (≈ 23.1 µg/mL) |
| C[C@H]1NC(=O)c2cc(-c3c(F)ccc4c(=O)n(C)c(NC(C)(C)C)nc34)[nH]c21 | 23 (≈ 8.82 µg/mL) | 1.4 | 10 | – | 16 | < 14 | 6.67 | 4.3 | – | – | solubility at 1 h [4]: 14 µM (≈ 5.37 µg/mL); Papp [5]: 16 ×10⁻⁶ cm/s; fraction unbound at 5 µM [18]: 0.062 |
| C[C@H]1NC(=O)c2cc(-c3cccc4c(=O)n(C)c(NC(C)(C)CO)nc34)[nH]c21 | 134 (≈ 51.1 µg/mL) | – | – | 9.05 | – | – | – | – | 9.15 | 127 | solubility at 1 h [4]: 101 µM (≈ 38.5 µg/mL) |
| Cc1nc2cccc(-c3cc4c([nH]3)C3(CC3)NC4=O)c2nc1NC(C)(C)C | – | 1.3 | 100 | 9.30 | 52 | 35 | 10 | 4.5 | 9.40 | 78 | – |
| Cc1nc2ccc(F)c(-c3cc4c([nH]3)[C@@H](C)NC4=O)c2nc1NC(C)(C)C | – | 1.6 | 54 | – | 52 | 35 | 8.33 | 2.9 | – | – | microsomal CLint at 1 µM [13]: 105 µL/min/mg; clearance [14]: 25 mL/min/kg; Vd [15]: 1.7 L/kg; half-life [16]: 1.1 h |
| Cc1nc2ccc(F)c(-c3cc4c([nH]3)CCNC4=O)c2nc1NC(C)(C)C | – | 1 | 37 | 9.52 | 189 | 66 | 6.67 | 3.5 | 9.52 | 23 | microsomal CLint at 1 µM [13]: 203 µL/min/mg; CL [14]: 56.7 mL/min/kg; Vdss [15]: 8.7 L/kg; t1/2 [16]: 0.6 h; fraction unbound at 5 µM [18]: 0.017; fraction unbound [19]: 0.06; CL free [20]: 943 mL/min/kg; hepatocyte CLint [21]: 39 µL/min/1e6 cells; hepatocyte CLint [22]: 32 µL/min/1e6 cells; CL free [23]: 392 mL/min/kg; inhibition in vivo at 50 mg/kg (KMS-12-BM): 78%; Drug metabolism [24]: Metabolite_Detected; Drug metabolism [25]: Metabolite_Detected |
| C[C@H]1NC(=O)c2cc(-c3cccc4c(=O)n(C)c(N5CCCC5(C)C)nc34)[nH]c21 | 35 (≈ 13.7 µg/mL) | – | – | 9.22 | – | – | – | – | 9.05 | 88 | solubility at 1 h [4]: 20 µM (≈ 7.83 µg/mL) |
| Cc1nc2cccc(-c3cc4c([nH]3)CNC4=O)c2nc1NC(C)(C)C | – | 2.3 | 36 | 9.05 | 96 | 45 | 26.7 | 1.7 | – | 44 | – |
| Cc1nc2cccc(-c3cc4c([nH]3)C3(CCOCC3)NC4=O)c2nc1NC(C)(C)C | – | – | – | 6.93 | 45 | < 14 | – | – | 7.36 | 5760 | – |
| C[C@H]1NC(=O)c2cc(-c3cccc4c3N=C(NC(C)(C)C)N(C)S4(=O)=O)[nH]c21 | – | – | – | 8.28 | – | – | – | – | 8.19 | 1142 | – |
| Cc1nc2ccc(F)c(-c3cc4c([nH]3)CCNC4=O)c2nc1NC(C)(C)CO | – | – | – | 9.52 | – | – | – | – | 9.05 | 143 | Drug metabolism [26]: Metabolite_Detected |
| Cc1nc2cccc(-c3cc4c(s3)CNC4=O)c2nc1NC(C)(C)C | – | – | – | 8.17 | 326 | 102 | – | – | 8.19 | 2870 | – |
| C[C@H]1NC(=O)c2cc(-c3nccc4c(=O)n(C)c(NC(C)(C)C)nc34)[nH]c21 | – | – | – | 8.13 | – | – | – | – | 8.35 | 1642 | – |
| Cc1c(NC(C)(C)C)nc2c(-c3cc4c([nH]3)[C@@H](C)NC4=O)cccn2c1=O | – | – | – | 8.68 | – | – | – | – | 8.51 | > 2000 | – |
| Cc1nc2cccc(-c3cc4c([nH]3)[C@H](C)NC4=O)c2nc1NC(C)(C)C | – | – | – | – | 130 | 89 | – | – | – | – | – |
| Cc1nc2ccc(F)c(-c3cc4c(=O)[nH]ccc4[nH]3)c2nc1NC(C)(C)C | – | – | – | 10.00 | – | – | – | – | 9.70 | 148 | Drug metabolism [27]: Metabolite_Detected |
| Cc1nc2cccc(-c3cc4c([nH]3)CCCNC4=O)c2nc1NC(C)(C)C | – | – | – | – | 169 | 67 | – | – | – | – | – |
| Cc1nc2cccc(-c3cc4n(c3)CCNC4=O)c2nc1NC(C)(C)C | – | – | – | 8.21 | 205 | 85 | – | – | 8.18 | 4560 | – |
| Cc1nc2cccc(-c3cc4c([nH]3)CCNC4=O)c2nc1NC(C)(C)C | – | 4.2 | 6 | 9.22 | 86 | 70 | 11.7 | 4.7 | 9.10 | 110 | – |
| C[C@H]1NC(=O)c2cc(-c3cccc4c(=O)n(C)c(CC(C)(C)C)nc34)[nH]c21 | 9 (≈ 3.28 µg/mL) | – | – | 8.31 | – | – | – | – | 8.14 | 5960 | Ratio IC50 (Homo sapiens): > 1000 |
